Laboratory results reported in ChEMBL document CHEMBL1148788 (J Med Chem, 2007).
Values joined by “and” are separate entries in the source; they are usually repeats but may differ in a detail not shown here. Equal values may be shown once. Active and inactive are the calls of the source. The calls are words filed in the database; no cut-off is given here.

What was measured:
tsA201 [1] = assay: Displacement of [3H]methyllycaconitine from chimeric alpha-7nAChR W55A/Y195A mutant /5HT3A receptor in tsA201 cells; format: cell-based; conditions: Homo sapiens
Method in brief: (§1)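 tsA-201 cells transiently transfected with 4 µg WT or mutant α7/5-HT3A chimera and assayed 2 days later. Membranes washed twice at 50000g in 50 mM Tris-HCl pH 7.2. Incubated with 0.5 nM [3H]MLA and compound for 2.5 h at room temperature with shaking; nonspecific binding with 5 mM (S)-nicotine. PEI-soaked GF/C filtration, scintillation counting. Ki derived; duplicate, 3–7 experiments.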

[2] = biological target: T1, Neuronal acetylcholine receptor subunit alpha-7 (Homo sapiens, UniProt P36544); assay: Displacement of [3H]methyllycaconitine from alpha7 nAChR in tsA201 cells co-expressed with Ric3; format: cell-based
[3] = biological target: T2, 5-hydroxytryptamine receptor 3A (Homo sapiens, UniProt P46098); assay: Displacement of [3H]GR65630 from human 5HT3A receptor in HEK293 cells; format: cell-based
T2 sequence (P46098 whole entry): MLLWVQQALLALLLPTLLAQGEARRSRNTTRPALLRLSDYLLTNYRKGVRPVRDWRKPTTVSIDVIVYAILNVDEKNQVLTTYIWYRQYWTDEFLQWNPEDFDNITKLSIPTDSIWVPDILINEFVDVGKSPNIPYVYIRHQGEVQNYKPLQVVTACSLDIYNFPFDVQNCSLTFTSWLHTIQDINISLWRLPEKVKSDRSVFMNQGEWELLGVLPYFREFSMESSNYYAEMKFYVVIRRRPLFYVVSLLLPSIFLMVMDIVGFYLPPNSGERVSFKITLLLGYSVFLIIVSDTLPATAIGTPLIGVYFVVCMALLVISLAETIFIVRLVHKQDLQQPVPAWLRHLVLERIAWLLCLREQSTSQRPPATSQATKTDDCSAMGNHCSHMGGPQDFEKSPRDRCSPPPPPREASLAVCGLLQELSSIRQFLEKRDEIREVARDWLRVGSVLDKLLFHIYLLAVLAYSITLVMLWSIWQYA

tsA201 [4] = assay: Displacement of [3H]methyllycaconitine from chimeric alpha-7nAChR W149A mutant/5HT3A receptor in tsA201 cells; format: cell-based; conditions: Homo sapiens; method in brief: as §1
[5] = biological target: T1, Neuronal acetylcholine receptor subunit alpha-7
[6] = biological target: T3, Neuronal acetylcholine receptor; alpha3/beta4 (Rattus norvegicus, UniProt P04757+P12392); assay: Antagonist activity at rat alpha3beta4 nAChR expressed in HEK293 cells by FMP assay; format: functional, cell-based, Homo sapiens
[7] = Antagonist activity at human alpha7nAChR Y93A mutant co-expressed with human Ric3 in tsA201 cells by FMP assay; format: functional, cell-based
[8] = Displacement of [3H]methyllycaconitine from chimeric alpha7nAChR R79A mutant/5HT3A receptor R79A mutant in tsA201 cells; format: cell-based, Homo sapiens; method in brief: as §1
[9] = biological target: T3, Neuronal acetylcholine receptor; alpha3/beta4; assay: Displacement of [3H]epibatidine from recombinant rat alpha-3-beta-4 nAChr in HEK293 cell line; format: cell-based
[10] = Displacement of [3H]methyllycaconitine from chimeric alpha-7nAChR S150A mutant/5HT3A receptor in tsA201 cells; format: cell-based, Homo sapiens; method in brief: as §1

T1 sequence (P36544 whole entry): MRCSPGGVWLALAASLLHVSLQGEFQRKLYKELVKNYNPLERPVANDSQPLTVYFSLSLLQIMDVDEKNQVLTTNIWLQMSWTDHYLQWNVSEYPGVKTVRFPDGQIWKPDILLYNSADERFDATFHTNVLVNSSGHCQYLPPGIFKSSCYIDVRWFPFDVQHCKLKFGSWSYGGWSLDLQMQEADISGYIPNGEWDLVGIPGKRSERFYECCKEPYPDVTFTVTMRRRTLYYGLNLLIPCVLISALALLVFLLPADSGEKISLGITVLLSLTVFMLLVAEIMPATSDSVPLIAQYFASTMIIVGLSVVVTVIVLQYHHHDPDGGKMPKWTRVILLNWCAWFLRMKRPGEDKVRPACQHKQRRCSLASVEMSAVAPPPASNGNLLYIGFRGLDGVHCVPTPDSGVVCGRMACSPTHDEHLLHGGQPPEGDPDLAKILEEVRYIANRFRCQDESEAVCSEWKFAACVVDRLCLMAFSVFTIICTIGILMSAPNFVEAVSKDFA
T3 sequence (P04757 whole entry): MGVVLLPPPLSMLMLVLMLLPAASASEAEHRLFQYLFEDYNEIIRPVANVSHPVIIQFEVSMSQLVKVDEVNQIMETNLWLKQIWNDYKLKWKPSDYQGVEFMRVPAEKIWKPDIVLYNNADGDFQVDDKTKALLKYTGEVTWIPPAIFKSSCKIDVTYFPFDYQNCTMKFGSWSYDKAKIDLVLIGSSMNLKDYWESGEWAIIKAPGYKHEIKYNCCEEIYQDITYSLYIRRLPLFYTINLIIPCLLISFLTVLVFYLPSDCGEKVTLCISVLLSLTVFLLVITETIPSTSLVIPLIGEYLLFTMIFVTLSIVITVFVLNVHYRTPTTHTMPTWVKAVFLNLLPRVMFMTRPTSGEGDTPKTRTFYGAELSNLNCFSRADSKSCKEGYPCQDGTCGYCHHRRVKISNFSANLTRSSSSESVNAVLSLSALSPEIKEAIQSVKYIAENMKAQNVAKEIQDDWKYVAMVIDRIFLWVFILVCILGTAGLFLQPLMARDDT
T3 sequence (P12392 whole entry): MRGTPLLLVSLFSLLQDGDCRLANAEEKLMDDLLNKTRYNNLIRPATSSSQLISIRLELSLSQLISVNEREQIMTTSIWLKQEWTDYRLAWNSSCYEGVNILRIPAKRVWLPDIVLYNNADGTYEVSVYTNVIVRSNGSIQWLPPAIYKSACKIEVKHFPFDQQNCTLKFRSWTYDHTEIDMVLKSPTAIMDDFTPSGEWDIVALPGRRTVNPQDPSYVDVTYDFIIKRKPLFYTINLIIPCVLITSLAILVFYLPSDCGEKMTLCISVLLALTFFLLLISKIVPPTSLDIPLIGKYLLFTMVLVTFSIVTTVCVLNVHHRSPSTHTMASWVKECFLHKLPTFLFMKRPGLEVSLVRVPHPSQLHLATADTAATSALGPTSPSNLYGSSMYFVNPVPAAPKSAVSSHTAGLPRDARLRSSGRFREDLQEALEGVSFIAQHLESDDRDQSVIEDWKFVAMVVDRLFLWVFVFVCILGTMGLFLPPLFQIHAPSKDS

O=[N+]([O-])c1ccc(C[N+]23CC[C@@H]4[C@@H]5[C@@H]6[C@@H](OCC=C(C2)[C@@H]6C[C@@H]43)N2c3ccccc3[C@@]34CC[N+]6(Cc7ccc([N+](=O)[O-])cc7)CC7=CCO[C@H]([C@@H]([C@H]23)[C@H]7C[C@@H]46)N5c2ccccc2)cc1.[Br-].[Br-] (stereo partly specified)
Activity (tsA201 [1]): inactive
Ki ([2]; read-out: Ki): 29 nM
Ki ([2]; read-out: pKi (converted)): 31.6 nM
Ki [3]: 23000 nM
Activity (tsA201 [4]): inactive
IC50 [5]: 360 nM and 363 nM
pIC50 ([6]; hek293): < 4
IC50 ([6]; read-out: IC50): > 100000 nM
IC50 ([7]; read-out: IC50): 19000 nM
IC50 ([7]; read-out: pIC50 (converted)): 19500 nM
Ki [8]: 32 nM
pKi [8]: 7.5
Ki [9]: > 100000 nM
pKi ([9]; hek293): < 4
Ki [10]: 35 nM
pKi [10]: 7.45
